# GalR3 antag: human GalR3 antagonism; HEK293 GalR3-CNG cAMP membrane potential fluorescence; galR3 body fused to GalR1 C-terminus; 360,000 tested, 0.44% active; O60755; inhibition, % at 3 µM;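 active means inhibition above the screen-wide average plus 3 SD, cut at about 13% in these data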;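 further: forskolin and galanin both at EC90 stimulate the cells; cAMP rise reported by CNG channel membrane potential dye signal; 0% = forskolin plus galanin with DMSO and 100% = forskolin alone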
# Target sequence (O60755 1-299 limits assumed): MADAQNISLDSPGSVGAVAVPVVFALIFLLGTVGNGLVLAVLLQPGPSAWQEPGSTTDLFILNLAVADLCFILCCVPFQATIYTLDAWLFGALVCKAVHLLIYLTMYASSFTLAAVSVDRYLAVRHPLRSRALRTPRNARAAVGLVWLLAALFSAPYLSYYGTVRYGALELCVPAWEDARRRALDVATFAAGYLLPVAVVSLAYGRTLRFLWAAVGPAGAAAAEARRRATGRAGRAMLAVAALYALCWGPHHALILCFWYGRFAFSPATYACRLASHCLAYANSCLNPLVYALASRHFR
# Calb FLC: C. albicans growth modulation with fluconazole; C. albicans CaCi-2 + fluconazole, Alamar Blue growth, 48 h; growth inhibition, % (no concentration beside the values); 300,000 tested, 0.57% active;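 active means growth inhibition above about 58% in most replicates, limit read from the data, passing the limit was not always enough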;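 further: all wells also contain fluconazole at 8 µg/ml as a sub-toxic cotreatment; 0% = median of DMSO wells and 100% = median of geldanamycin control wells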
# H9c2 TAG inh: reduces triacylglycerol accumulation in H9c2 cells; 230,000 tested, 0.66% active; inhibition, % at 12.5 µM; Nile Red lipid (TAG) fluorescence; cells loaded with 200 µM oleic acid; AID 651582;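 active means pattern-corrected inhibition of lipid staining of at least 50% with the nuclear-stain viability signal not falling by more than 50%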;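 further: 0% = DMSO wells and 100% = triacsin C control wells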
# MC4R ag barr: agonists of human melanocortin 4 receptor (MC4R) beta-arrestin. U2OS MC4R beta-arrestin complementation, luminescence; percent of melanotan II response, DMSO zero. activation, % at 8.9 µM. 360,000 tested, 0.98% active. AID 540308;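 active means activation above a per-plate cutoff, the mean activation of sample wells on that plate plus 3 SD, cut at about 8% in these data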
# Target sequence (P32245 whole entry, looked up): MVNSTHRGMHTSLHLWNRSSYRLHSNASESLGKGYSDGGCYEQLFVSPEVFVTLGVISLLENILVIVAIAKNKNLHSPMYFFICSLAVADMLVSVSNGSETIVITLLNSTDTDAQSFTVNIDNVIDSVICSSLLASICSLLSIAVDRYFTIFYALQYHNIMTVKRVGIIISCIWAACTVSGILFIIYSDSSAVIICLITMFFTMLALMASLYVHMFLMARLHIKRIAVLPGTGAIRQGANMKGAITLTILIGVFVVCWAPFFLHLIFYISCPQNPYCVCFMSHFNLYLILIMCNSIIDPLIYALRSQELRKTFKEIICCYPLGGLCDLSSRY
# Efflux pump inh: blocks antifungal efflux pumps in multiplex yeast assay; 330,000 tested, 0.44% active; S. cerevisiae Candida pump triplex, Nile Red efflux; AID 485275; inhibition, % at 10 µM;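 active means plate passing quality check with inhibition over a set limit, or well fluorescence over plate mean plus 4 SD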;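 further: Nile Red retained in pooled yeast measured as flow cytometry median fluorescence; 0% = buffer negative control and 100% = Enniatin B positive control; higher means more Nile Red kept so more efflux inhibition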
# MC4R antag cAMP: human MC4R antagonism in cAMP assay. MC4R-expressing cells, MTII-stimulated cAMP, LANCE TR-FRET. inhibition, % at 6.5 µM. 360,000 tested, 0.48% active. AID 540295;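 active means inhibition above its plate's cutoff, the mean of tested wells on that plate plus 3 SD, cut at about 29% in these data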;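 further: 0% = Melanotan II alone and 100% = Melanotan II plus saturating MCL0020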
#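 Assay system: U2OS cells stably expressing human melanocortin 4 receptor (MC4R) / Dosing: 6.5 µM / Timing: compound 30 min, challenge 1 h, detection 1 h / Measured by: Eu-cAMP/anti-cAMP TR-FRET, emission 671 nm / Replicates: singlicate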
# Cmpd fluor yeast: compound fluorescence in yeast efflux pump counter-screen; shares compounds with Efflux pump inh; S. cerevisiae AD/pABC3, flow cytometry; fluorescence ratio to DMSO, % at 10 µM; 1,700 tested, 4% active;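 active means fluorescence ratio to DMSO above its plate's cutoff, the plate mean ratio plus 5 SD, cut at about 210% in these data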;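 further: unstained yeast with no Nile Red so the signal is compound autofluorescence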
# Mdr1 pump inh: Candida Mdr1 efflux pump inhibition; inhibition, % at 10 µM; shares compounds with Efflux pump inh; 1,700 tested, 1% active; S. cerevisiae AD/CaMDR1, Nile Red efflux, flow cytometry; AID 588518; in the data active means inhibition above about 26%;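 further: 0% = DMSO vehicle and 100% = reference inhibitor; higher means more Nile Red retained so more efflux inhibition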
# Cdr2 pump inh: inhibitors of Candida albicans Cdr2 efflux pump; shares compounds with Efflux pump inh; S. cerevisiae AD/CaCDR2, Nile Red retention, flow cytometry; Nile Red retention ratio vs DMSO, % at 10 µM; 1,700 tested, 4% active; AID 588520; in the data active means Nile Red retention ratio vs DMSO above about 190%;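 further: higher ratio means more blocking of Cdr2 efflux of the dye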
# Cdr1 pump inh: blocks the Candida albicans Cdr1 efflux pump in yeast | 1,700 tested, 1% active | AID 588522 | S. cerevisiae AD/CaCDR1, Nile Red efflux, flow cytometry | inhibition, % at 10 µM | shares compounds with Efflux pump inh;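 active means inhibition above the screen-wide mean plus twice its standard deviation, cut at about 32% in these data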
# * = called active by the depositor; / = no result given; + = active, no number. Compounds with a hit are over-represented: about 2.9% of the library has one in this group of screens.
SMILES,GalR3 antag,Calb FLC,H9c2 TAG inh,MC4R ag barr,Efflux pump inh,MC4R antag cAMP,Cmpd fluor yeast,Mdr1 pump inh,Cdr2 pump inh,Cdr1 pump inh
CCCNC(=O)C1(C)CCCN(C(=O)c2cc(C)nn2C(C)(C)C)C1 (configuration not stated),-7,/,-3,1,/,19,/,/,/,/
COC(=O)[C@H](Cc1ccccc1)NC(=O)NCCc1ccc(S(N)(=O)=O)cc1,0,-6,-9,-2,0,1,/,/,/,/
Cc1[nH]nc(SCC(=O)N2CCCCC2)c1[N+](=O)[O-],-1,-4,11,-2,0,0,/,/,/,/
Cc1ccc(-c2c[n+](Cc3cccc(Cl)c3)c3n2CCC3)cc1,-3,0,4,-2,0,4,107,0,107,0
O=C(NC(=S)Nc1ccc(NC(=O)c2cccs2)cc1)c1ccco1,-3,2,/,-1,0,-1,/,/,/,/
O=C(O)c1ccc(NC(=S)Nc2ccc(S(=O)(=O)Nc3ccccn3)cc2)cc1,-4,/,-9,0,/,14,/,/,/,/
Cc1cc(/C=C\c2ccc3cc(N(C)C)ccc3[n+]2C)c(C)n1-c1ccccc1,/,/,-110,-3,17*,-37,+,38*,270*,20
CC(=O)c1c(COC(=O)c2ccccc2)nc2ccccc2[n+]1[O-],0,11,-66,-1,1.8*,-6,95,0,105,0
COCC1OC(OC(C)C(O)c2cnc3nc(N)[nH]c(=O)c3n2)C(O)C(OC)C1O (configuration not stated),-7,/,/,0,/,6,/,/,/,/
O=C(c1cccs1)c1no[n+]([O-])c1C(=O)c1cccs1,/,15,87,17*,0.9*,5,107,2,287*,0
Cc1ccc(-n2c(SCC(=O)Nc3ccc(N4CCOCC4)cc3)nc3ccccc3c2=O)cc1,-4,-14,/,-1,9.6*,17,104,0,123,0
O=C(CSc1nnc(Cn2nnc3ccccc32)o1)Nc1cccc(Cl)c1,-8,11,-1,-1,0,3,/,/,/,/
COc1cc(CNc2ccc(C(=O)O)cc2)cc(Br)c1OCC(=O)NC(C)(C)C,-2,-22,/,-1,21*,-2,108,0,102,0
COc1ccc(NC(=O)/C(C#N)=C/c2ccc(OCc3ccccc3F)cc2)cc1,10,-1,/,-3,6.5*,12,96,0,100,0
N#C/C(=C\c1ccco1)c1nc2ccccc2s1,0,3,/,4,0,6,108,0,110,0
O=C(Nc1cccc2ncccc12)c1ccc(F)cc1,-6,-2,/,-4,0,0,/,/,/,/
CCN=C1NC(c2cccc(Cl)c2)C(C(=O)OC)=C(C)N1Cc1ccccc1C(F)(F)F (configuration not stated),-6,/,/,/,/,/,/,/,/,/
O=C1/C(=C/c2cccc(Br)c2)SC(=S)N1/N=C/c1cc([N+](=O)[O-])ccc1O,-6,8,1,0,0,-4,97,0,83,0
CN1CCN(Cc2cn(C)nc2-c2ccccc2F)CC1c1ccccc1 (configuration not stated),-5,-17,-3,1,0,14,/,/,/,/
COc1ccc2c(c1)OC[C@H]1[C@H]2N2C(=O)c3cc(OC)c(OC)cc3NC(=O)[C@@]2(C)[C@H]1c1ccccc1,-5,/,41,0,48*,15,539*,79*,112,34*
O=Nc1ccc(Cl)cn1,-8,/,/,/,/,/,/,/,/,/
COc1ccc(S(=O)(=O)N2C[C@H]3CON(C)[C@H]3C[C@H]2c2ccc(-c3cc4ccccc4o3)cc2)cc1,-7,/,-4,-2,/,5,/,/,/,/
COc1ccc(S(=O)(=O)N(C)C[C@H]2Oc3c(NC(=O)Nc4ccc(C(F)(F)F)cc4)cccc3C(=O)N([C@H](C)CO)C[C@@H]2C)cc1,/,/,57*,-2,34*,13,104,0,114,0
O=C1C(Cc2ccccc2)Nc2ncnc(N3CCN(c4ccccc4)CC3)c2N1Cc1ccc(Br)cc1 (configuration not stated),-7,/,-13,-6,82*,1,110,56*,112,76*
COc1cccc(C(=O)O/N=C(\N)c2ccncc2)c1OC,-7,28,/,-1,13*,0,98,0,107,0
SMILES,GalR3 antag,Calb FLC,H9c2 TAG inh,MC4R ag barr,Efflux pump inh,MC4R antag cAMP,Cmpd fluor yeast,Mdr1 pump inh,Cdr2 pump inh,Cdr1 pump inh
CCOc1ccc(NC(=O)NC2CCCc3ccccc32)cc1 (configuration not stated),0,-9,/,-2,6.5*,-3,103,0,109,0
Cc1cccc(C)c1NC(=O)C1CC2CCC1C2 (configuration not stated),-3,-6,-10,0,0.8*,5,113,0,120,0
C=CCn1c(SCC#N)nc2ccccc2c1=O,-3,32,/,1,0.6*,8,93,0,106,0
CC1(C(=O)NCc2ccccc2)CN(S(C)(=O)=O)CC(=O)N1Cc1cccc(C(F)(F)F)c1 (configuration not stated),-7,/,/,/,/,/,/,/,/,/
COc1ccc(CCOC(=O)c2ccc(N)c([N+](=O)[O-])c2)cc1,3,0,-20,-4,6.6*,1,102,0,/,0
CCc1nc2c(OCC(=O)c3ccc(Cl)cc3Cl)cccn2c1N(C)C(=O)COc1ccccc1,-5,/,23,-1,/,3,/,/,/,/
O=C(Nc1cccc(Oc2ccccc2)c1)C1Cc2c(-c3ccc4c(c3)OCO4)ccnc2O1 (configuration not stated),-2,/,1,-1,/,0,/,/,/,/
Cc1ccccc1C(=O)N[C@H](C(=O)N1CCC[C@H]1C(=O)NCCc1ccccc1Cl)C(C)C,-7,/,/,/,/,/,/,/,/,/
Cc1ccc(S(=O)(=O)Cn2nnnc2C(CC(C)C)N2CCN(c3ccccc3)CC2)cc1 (configuration not stated),-3,-23,-17,-2,0.9*,5,107,0,107,0
CC(=O)Nc1cc(-c2ccccc2Cl)cn2c(-c3ccc(S(C)(=O)=O)cc3)cnc12,-2,/,34,3,/,23,/,/,/,/
OC(c1cccnc1)c1nc(-c2ccc3c(c2)OCO3)cs1 (configuration not stated),-8,/,-5,-1,/,-2,/,/,/,/
O=C1NC(Cc2cnc[nH]2)C(=O)N2CCCC12 (configuration not stated),-7,/,/,/,/,/,/,/,/,/
O=C(NCc1ccccn1)[C@@H]1CCCN1C(=O)[C@@H]1CCCN1C(=O)c1cccc2ccccc12,2,/,/,/,/,/,/,/,/,/

# Assay outcomes deposited in PubChem by several laboratories.
